Compound activity from PubChem.
thrombin 1536: inhibitors of human thrombin; P00734; alpha-thrombin, Boc-VPR-AMC fluorogenic substrate cleavage; inhibition, % at 5 µM; 220,000 tested, 0.26% active;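 active = inhibition at or above 40%; inactive = inhibition below 40%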
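Assay system: human alpha-thrombin enzyme. Reagent: Boc-VPR-AMC substrate, 15 µM final. Compound dosing: one concentration per compound, 5 µM, with 0.2% DMSO. Incubation: room-temperature reaction. Technique: AMC fluorescence, 355/460 nm. Measure: % inhibition relative to enzyme controls and enzyme-free blanks.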
FXIIa inh: factor XIIa (human) inhibition | P00748 | purified FXIIa, Boc-QGR-AMC fluorogenic substrate, 2 h | inhibition, % at 5 µM | 220,000 tested, 0.3% active | AID 800; in the data active = inhibition above about 40%
FXIa inh: factor XIa (human) inhibition; 220,000 tested, 0.14% active; inhibition, % at 5 µM; purified FXIa, Boc-Glu-Ala-Arg-AMC fluorogenic substrate; AID 798; P03951;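 active = inhibition of at least 40%; inactive = inhibition below 40%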;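 also: fluorescence of freed AMC excited at 355 nm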
Wee1 stabilizer: blocks degradation of human Wee1 kinase. AID 1321. reporter increase, % at 5 µM. HeLa Luc-Wee1K328M stability, luciferase luminescence; 100% = proteasome inhibitor MG132 effect. 220,000 tested, 1.2% active;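 active = activation above the mean of all tested compounds plus 3 SD, set per screening run, cut at about 8.8% in these data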;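 also: cells exposed to compound for 20 h before luminescence read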
hK5 inh: blocks human kallikrein 5 protease activity | Q9Y337 | recombinant hK5, fluorogenic AMC substrate cleavage | inhibition, % at 5 µM | 210,000 tested, 0.59% active | AID 873;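 active = inhibition of 40% or more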
Target sequence (Q9Y337 67-293 limits assumed): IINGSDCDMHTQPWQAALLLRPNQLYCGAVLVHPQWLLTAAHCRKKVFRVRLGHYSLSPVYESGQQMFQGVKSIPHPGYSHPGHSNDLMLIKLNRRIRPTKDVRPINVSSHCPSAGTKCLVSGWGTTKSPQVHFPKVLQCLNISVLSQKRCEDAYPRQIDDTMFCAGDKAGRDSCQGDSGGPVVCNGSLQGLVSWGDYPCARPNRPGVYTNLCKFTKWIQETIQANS
Hits are given with their value; n = inactive; x = no result given. The list is not random: actives were taken first. Their share in the collection is about 2.2%.

SMILES	thrombin 1536	FXIIa inh	FXIa inh	Wee1 stabilizer	hK5 inh
O=C(CCNC(=O)c1ccccc1Cl)Nc1cc(S(=O)(=O)N2CCOCC2)ccc1N1CCCC1	n	n	n	n	n
Cc1sc2c(c1C)C(=O)NC(c1cccc(O)c1)N2 (stereo not given)	n	n	40	n	n
COCCNC(=O)c1ccc2c(=O)n(CCOC)c(=O)[nH]c2c1	n	n	n	n	n
Cc1ccc(S(=O)(=O)NNC(=O)c2ccc(O)cc2)cc1	n	n	n	n	53
O=C(N/N=C/c1ccc(COc2ccc(Br)cc2)o1)c1ccco1	n	n	n	n	n
O=C(NC1CC1)c1cc(=O)c2ccccc2o1	n	n	n	n	n
CC(C)c1ccccc1NS(=O)(=O)N(C)C	n	n	n	n	n
O=C(Cc1ccc(Cl)cc1Cl)OCC(=O)N1CCN(C(=O)c2ccco2)CC1	n	n	n	n	n
CC1Cn2c(nnc2-c2ccccc2O)S1 (stereo not given)	n	n	n	n	n
CN1C(=O)CC(Sc2ccccc2C(=O)O)C1=O (stereo not given)	n	n	n	10	n
Cc1ccc(SCc2cn3ccccc3n2)cc1	n	n	n	9.3	n
O=C(/C=C/c1ccc([N+](=O)[O-])cc1)Nc1cccnc1	n	n	n	10	n
COc1ccc(/C=C(\NC(=O)c2ccccc2)C(=O)OCC2CCCN3CCCCC23)cc1OC (stereo not given)	n	n	n	n	n
CC(Sc1nnc(COc2ccc(Cl)cc2)n1Cc1ccccc1)C(=O)O (stereo not given)	n	n	n	n	n
CC(=O)N1CCC(N(CCN2CCOCC2)C(=S)Nc2cccc(C)c2)CC1	n	n	n	n	n
CC(C)c1ccccc1NS(C)(=O)=O	n	n	n	16	n
COc1cccc(C(=O)Nc2nc(SCc3ccc(Cl)cc3)n[nH]2)c1	51.3	n	n	n	n
BrC(=C\c1ccccc1)/C=N/N1CCN(Cc2ccccc2)CC1	n	n	n	n	n
O=C(CC(SCCO)c1ccc(F)cc1)c1ccco1 (stereo not given)	n	n	n	n	n
CCOC(=O)c1cnc(-c2ccccc2)nc1Oc1ccc(Cl)c(Cl)c1	n	n	n	n	65
O=C(/C=C/c1c(F)cccc1Cl)c1ccc(O)cc1	n	n	n	11	n
CC(C)(C)c1ccc(S(=O)(=O)N(CCCN2CCOCC2)Cc2cccs2)cc1	n	n	n	n	n
Cc1ccc(C(CC(=O)c2ccco2)SCCO)cc1 (stereo not given)	n	n	n	11	n
CN(c1ccccc1)S(=O)(=O)c1ccc(NC(=S)NC(=O)c2ccccc2)cc1	n	95	n	n	n
CCCCCCCSc1nnc(-c2ccccc2N)c(=O)[nH]1	n	n	n	n	n
SMILES	thrombin 1536	FXIIa inh	FXIa inh	Wee1 stabilizer	hK5 inh
Nc1c(C(=O)N/N=C/c2cccnc2)cnn1-c1ccccc1	n	n	n	9.6	n
O=C(CSC1CC(=O)N(CCc2ccccc2)C1=O)Nc1cccc(Cl)c1 (stereo not given)	n	n	n	n	n
CCOC(=O)c1ccc(NC(=S)Nc2cccc(C)n2)cc1	n	n	n	n	n
CC(=O)N(C(C)=O)S(=O)(=O)c1ccc(N=NN2CCCCC2)cc1	n	n	n	n	n
CCOC(=O)c1c(-c2ccc(C)cc2)csc1NC(=O)CCN1CCOCC1	42	n	n	n	n
O=C(O)CCC(=O)Nc1nnc(C(F)(F)F)s1	n	n	n	n	43.4
Cc1ccc(NC(=O)CSc2nnc(COc3ccc(C#N)cc3)n2-c2ccccc2)cc1C	n	n	n	n	45
Cc1ccc(NC(=O)N2C(=O)C3(OCCO3)c3ccccc32)cc1	n	n	n	21	n
COCc1nnc(NC(=O)c2ccc(NC(C)=O)cc2)s1	n	n	n	n	n
CC1(C)OC(=CC=Nc2ccc(Cl)cc2)OC1(C)C	n	45	n	n	n
COc1ccc(CNc2nc(-c3cccnc3)nn2C(=O)CC(C)C)cc1	95	n	n	n	n
O=C(Nc1cccc(F)c1)C1CC(=O)N(c2ccc(Br)cc2)C1 (stereo not given)	n	n	n	n	79
CC(=O)Nc1ccc([C@H]2[C@H](C)CC[C@H]3C(=O)N4[C@@H](CC[C@@H](C)[C@@H]4c4ccc(NC(C)=O)cc4)C(=O)N32)cc1	n	n	n	n	n
COc1ccc(N2C(=O)CC(NCCNc3ccc([N+](=O)[O-])cn3)C2=O)cc1 (stereo not given)	n	n	n	n	n
Nc1nc(CSC(=S)N2CCOCC2)nc(Nc2ccccc2)n1	n	n	n	n	n
COc1ccc(CNc2nc(-c3cccnc3)nn2C(C)=O)cc1	99	n	n	n	n
CCc1ccc(NC2CC(=O)N(c3ccc(OC)cc3OC)C2=O)cc1 (stereo not given)	43	n	n	n	n
COc1cccc(N2CCN(C(=O)C3CCN(S(=O)(=O)c4cccs4)CC3)CC2)c1	n	n	n	n	n
Cc1cccc(NC(=S)NC(=O)c2ccco2)n1	n	n	n	n	n
N=c1c2ccccc2nnn1-c1ccc(C(F)(F)F)cc1	n	n	n	n	n
CCn1c(SCC(=O)N2CCc3ccccc32)nnc1-c1ccco1	n	n	n	n	n
CCC(C(=O)NC1CCCC1)N(C(=O)Cn1nnc(-c2ccc(C)o2)n1)c1cnc2ccccc2c1 (stereo not given)	n	n	n	9.8	n
O=C(NC(=S)Nn1cnnc1)c1ccccc1Cl	45	n	n	n	48
O=C(CC1CC2CCC1C2)Nc1nc(-c2ccccn2)cs1 (stereo not given)	n	n	n	n	87
CC(C)COc1cccc(C(=O)NC(=S)Nc2cccc(NC(=O)c3ccccc3Cl)c2)c1	n	n	n	n	42
SMILES	thrombin 1536	FXIIa inh	FXIa inh	Wee1 stabilizer	hK5 inh
O=c1[nH]nc(SCc2ccccc2)n1C1CC2C=CC1C2 (stereo not given)	n	n	n	n	n
CCCCc1nc2ccccc2c(NC(=O)CN2CCCC2)c1CCC	n	n	n	n	n
CCCOc1ccc(N2C(=O)CC(NCCc3ccc(S(N)(=O)=O)cc3)C2=O)cc1 (stereo not given)	n	n	n	9.7	n
Cc1cc(N/N=C/c2ccc(O)cc2)nc(NS(=O)(=O)c2ccccc2)n1	n	n	n	n	47.0
CC1Cn2c(nnc2-c2cc3ccccc3cc2O)S1 (stereo not given)	n	n	n	n	44
O=C(O)c1ccc(F)c(S(=O)(=O)Nc2ccccc2Cl)c1	n	n	n	n	86
COc1cc(/C=N/NC(=O)c2cccs2)ccc1O	n	n	n	n	n
CC(C)c1ccc(NC(=O)COc2ccccn2)cc1	89	n	n	n	n
NC(=O)c1ccc(NC(=O)COC(=O)/C=C/c2ccc3c(c2)OCO3)cc1	n	n	n	n	57.2
O=C(COC(=O)c1ccc(CO)cc1)Nc1ccc(OC(F)F)cc1	n	n	n	n	n
Cc1ncoc1C(=O)N1CCCC(C(=O)c2ccc(C(F)(F)F)cc2)C1 (stereo not given)	n	n	n	n	n
